Results gathered from unrelated publications.
Target: Ephrin type-B receptor 3 (EPHB3, Homo sapiens, UniProt P54753)
Sequence (P54753 34-998, as in one of the studies): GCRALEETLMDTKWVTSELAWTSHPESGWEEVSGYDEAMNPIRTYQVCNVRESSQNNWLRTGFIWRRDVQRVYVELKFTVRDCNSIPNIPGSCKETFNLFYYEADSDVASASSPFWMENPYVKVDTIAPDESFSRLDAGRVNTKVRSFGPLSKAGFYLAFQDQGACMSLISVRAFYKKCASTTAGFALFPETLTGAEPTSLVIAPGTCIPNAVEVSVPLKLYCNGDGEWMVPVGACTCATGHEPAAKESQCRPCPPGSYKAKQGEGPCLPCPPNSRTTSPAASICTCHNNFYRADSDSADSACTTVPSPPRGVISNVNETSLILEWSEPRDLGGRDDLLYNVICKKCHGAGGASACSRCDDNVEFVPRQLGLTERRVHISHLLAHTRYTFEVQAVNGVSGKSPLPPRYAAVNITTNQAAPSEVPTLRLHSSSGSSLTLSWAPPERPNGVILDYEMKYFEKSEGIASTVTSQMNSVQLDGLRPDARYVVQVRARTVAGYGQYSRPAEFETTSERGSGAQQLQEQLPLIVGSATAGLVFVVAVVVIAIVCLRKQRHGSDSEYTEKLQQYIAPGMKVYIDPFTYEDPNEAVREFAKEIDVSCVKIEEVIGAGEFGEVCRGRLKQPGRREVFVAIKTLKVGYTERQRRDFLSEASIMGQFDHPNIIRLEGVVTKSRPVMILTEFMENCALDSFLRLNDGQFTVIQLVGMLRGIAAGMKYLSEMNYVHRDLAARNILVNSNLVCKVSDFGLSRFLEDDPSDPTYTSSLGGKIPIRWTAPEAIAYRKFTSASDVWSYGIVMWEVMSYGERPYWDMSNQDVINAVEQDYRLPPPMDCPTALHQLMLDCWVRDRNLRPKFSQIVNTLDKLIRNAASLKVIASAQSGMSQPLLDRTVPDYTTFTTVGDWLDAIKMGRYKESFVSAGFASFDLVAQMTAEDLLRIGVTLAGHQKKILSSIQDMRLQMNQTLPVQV

| Compound | observed | mode | technique | tested at | measurement | result |
| --- | --- | --- | --- | --- | --- | --- |
| Cn1cncc1[C@](O)(COc1ccc(C#N)cc1-c1ccc(OC(F)(F)F)cc1)c1ccc(C#N)cc1 | cell-free assay |  | competition with immobilised ligand | 1 µM | remaining binding | 100% |
| CC(C)(C)c1cc(C=C(C#N)C#N)cc(Br)c1O | enzyme activity | inhibitor |  | 0.5 µM | remaining activity | 107% |
| Cn1cc(-c2cccc(N3CCc4c(sc5c4CC(C)(C)C5)C3=O)c2CO)cc(Nc2ccncn2)c1=O | enzyme activity | inhibitor |  | 1 µM | inhibition | 1% |
| COc1ncccc1-c1cnn2ccc(N3CCN(C(=O)OC(C)C)CC3)nc12 | binding |  | competition with immobilised ligand | 1 µM | remaining binding | 100% |
| Cc1nn(C)cc1-c1nc2c(N3CCN(Cc4ccc(Cl)cc4)CC3)c(Cl)cnc2[nH]1 | binding |  | competition with immobilised ligand | 1 µM | remaining binding | 77% |
| Cn1cc(-c2cc(F)cc(N3CCn4c(cc5c4CCCC5)C3=O)c2CO)cc(Nc2ccc(N3CCN(C4COC4)CC3)cn2)c1=O | enzyme activity | inhibitor |  | 0.1 µM | inhibition | 7% |
| N#CC1(c2ccccn2)CCN(Cc2cc(C(=O)O)c(=O)n3ccccc23)CC1 | cell-free assay |  | competition with immobilised ligand | 1 µM | remaining binding | 92% |
| O=c1[nH]c2ccccc2n1C1CCN(Cc2ccc(-c3[nH]c4cc5ncnc5cc4nc3-c3ccccc3)cc2)CC1 | cell-free assay |  |  | 0.5 µM | remaining signal | 104% |
| COc1cc(Nc2ncc(F)c(Nc3ccc4c(n3)NC(=O)C(C)(C)O4)n2)cc(OC)c1OC | binding |  |  | 10 µM | inhibition | 0% |
